# Laboratory results reported in PubChem BioAssay.
# Calls of active or inactive are those of the source.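 How the source made its calls, unless noted: active means NADPH fluorescence slope more negative than the mean of all samples by about 3 SD, 99.7% confidence; inactive means the rest.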
# What was measured:
# [1] = inhibitors of TNFa-induced NFkB p65 translocation, primary screen, imaging, HUVEC, MLSMR starter and 10KST1 sets (AID 438;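 active means inhibition above 20% together with a positive visual image hit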;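 further: compound added about 3h40 before a 20 min TNFalpha stimulation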;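 on inhibition: signal is the nuclear over cytoplasmic p65 intensity ratio per well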); conditions: HUVEC TNFa-induced p65 nuclear translocation; cell count: measured here: nuclei count (cytotoxicity indicator), at 2.08 µM; inhibition: at 2 µM, stronger effect = higher value, 0% TNFa-plus-vehicle, 100% no-TNFa wells
# [2] = inhibitors of mutant huntingtin aggregation, primary screen, imaging, exon1htt(103Q)mCFP cells, high-content imaging (AID 483;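 active means visual image review flags a hit and inhibition of aggregation exceeds 20%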;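 further: compound exposure lasted 3 days before fixation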;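 on nuclei count: percent of the per-plate median nuclei count of sample wells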); conditions: exon1htt(103Q)mCFP cell line, aggregate imaging, at 2 µM; inhibition of aggregation: stronger effect = higher value; nuclei count: measured here: cell count, toxicity
# [3] = inhibitors of E-selectin induction by TNFa, primary screen, imaging, HUVEC, immunofluorescence, MLSMR starter and 10KST1 sets (AID 487;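 active means visually confirmed hit in the image check and inhibition above 20%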;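 on inhibition: signal is fraction of cell area covered by stained E-selectin grains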;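 on nuclei count: 100% = median nuclei count of all wells on the same plate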); conditions: HUVEC TNFalpha-induced E-selectin immunofluorescence imaging, at 2 µM; inhibition: stronger effect = higher value; nuclei count: measured here: cell number, toxicity
# [4] = target: Voltage-gated potassium channel subunit beta-2 (Rattus norvegicus) (UniProt P62483); experiment: KvBeta enzyme negative modulators, primary screen, biochemical, NADPH fluorescence (AID 622;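 active means fluorescence slope higher than the sample average by over 3 SD, cut at about -0.22 in these data, passing the limit was not always enough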;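 further: slope of raw intensity against log time taken from 70 to 1610 s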); conditions: recombinant KvBeta, 4-cyanobenzaldehyde reduction, at 10 µM, stronger effect = higher value
# Sequence of Voltage-gated potassium channel subunit beta-2 (Rattus norvegicus) (P62483 whole entry, looked up): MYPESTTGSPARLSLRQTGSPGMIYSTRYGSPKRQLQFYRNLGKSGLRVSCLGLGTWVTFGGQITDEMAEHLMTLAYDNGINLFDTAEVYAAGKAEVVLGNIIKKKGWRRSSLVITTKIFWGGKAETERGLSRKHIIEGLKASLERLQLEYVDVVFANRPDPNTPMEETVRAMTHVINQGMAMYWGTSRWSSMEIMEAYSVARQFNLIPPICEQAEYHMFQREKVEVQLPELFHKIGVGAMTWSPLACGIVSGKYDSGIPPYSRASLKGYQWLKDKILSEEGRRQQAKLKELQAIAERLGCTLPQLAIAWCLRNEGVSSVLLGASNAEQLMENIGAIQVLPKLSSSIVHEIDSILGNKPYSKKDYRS
# [5] = target: Voltage-gated potassium channel subunit beta-2 (Rattus norvegicus) (UniProt P62483); experiment: KvBeta positive modulators, primary screen, biochemical, NADPH fluorescence (AID 623); conditions: Recombinant KvBeta, NADPH fluorescence decrease slope, 10 min; at 10 µM; stronger effect = lower value;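 further: fluorescence intensity change per second fitted from 20 to 320 s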
# [6] = target: Muscarinic acetylcholine receptor M4 (Homo sapiens) (UniProt P08173); experiment: compounds altering M4/GIRK thallium flux, either direction, primary screen, M4 allosteric agonist project, cell-based, HEK293 M4/GIRK, BTC-AM (AID 625;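 active means fluorescence slope after compound addition differing from the mean of all tested samples at 99.7% confidence, mostly higher but some lower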;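 further: thallium influx through GIRK channels coupled to M4 in HEK293 cells with BTC-AM dye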); conditions: at 10 µM, actives lie on both sides
# Sequence of Muscarinic acetylcholine receptor M4 (Homo sapiens) (P08173 whole entry, looked up): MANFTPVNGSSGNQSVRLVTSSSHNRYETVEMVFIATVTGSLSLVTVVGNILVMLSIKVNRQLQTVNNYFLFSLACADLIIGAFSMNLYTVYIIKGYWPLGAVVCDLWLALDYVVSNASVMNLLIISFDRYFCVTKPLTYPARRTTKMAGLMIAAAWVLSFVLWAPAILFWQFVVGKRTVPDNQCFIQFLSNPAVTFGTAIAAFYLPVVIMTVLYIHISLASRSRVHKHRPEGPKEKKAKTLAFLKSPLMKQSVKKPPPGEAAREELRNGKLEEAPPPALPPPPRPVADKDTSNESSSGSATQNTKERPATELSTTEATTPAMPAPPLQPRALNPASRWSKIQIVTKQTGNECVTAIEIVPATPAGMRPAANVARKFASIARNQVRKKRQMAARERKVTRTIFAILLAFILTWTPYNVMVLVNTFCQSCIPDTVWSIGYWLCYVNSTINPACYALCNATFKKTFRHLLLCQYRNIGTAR
# Method in brief: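 assay system = HEK293 cells with M4 receptor and GIRK channels | medium = pH 7.3 thallium assay buffer | doses = 10 µM final, single point | timing = cells overnight at 37 °C, BTC-AM loading 1 h, reads 2 min total | signal = BTC-AM fluorescence, 1 Hz kinetic reads | read-out = post-addition slope, 15–24 s, of baseline-normalized fluorescence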
# [7] = inhibitors of Sendai virus-induced IRF3 signaling, primary screen, TLR/RLR signaling modifier project, cell-based, Sendai virus stimulus, luciferase, 10K MLSCN set (AID 602276;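 active means inhibition at or above 50% at 10 µM; inactive means inhibition below 50%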;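 further: firefly luciferase from ISG56 promoter only with Renilla not read in this screen; 0% = Sendai virus plus DMSO and 100% = medium plus DMSO without virus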); conditions: HEK293 RL24 IRF3 luciferase reporter, at 10 µM, stronger effect = higher value
# [8] = inhibitors of poly I:C-induced TLR3 signaling, primary screen, cell-based, poly I:C stimulus, luciferase, 10K MLSCN set (AID 602277;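 active means inhibition of the reporter signal at or above 50%; inactive means inhibition below 50%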); conditions: HEK293-TLR3 RL24 IRF3 luciferase reporter, at 10 µM, stronger effect = higher value
Structure (SMILES),cell count [1],inhibition [1],inhibition of aggregation [2],nuclei count [2] [%],inhibition [3],nuclei count [3] [%],fluorescence slope [4],NADPH fluorescence slope [5],fluorescence slope [6],inhibition [7],inhibition [8]
CCCCCn1c(=O)[nH]c2cc(C(=O)NCCN3CCOCC3)ccc2c1=O,355,-1% (inactive),18% (inactive),104,-15.3% (inactive),120,-0.323 (inactive),-3.7e-05 (inactive),0.00658 (inactive),5.81% (inactive),9.94% (inactive)
CC1(C)Cc2noc(N)c2C(C)(C)N1OC(=O)c1ccco1,295,-6.6% (inactive),21.5% (inactive),87.2,-89.1% (inactive),88.4,-0.474 (inactive),2.9e-05 (inactive),0.00628 (inactive),16.2% (inactive),23.5% (inactive)
COc1cccc2cc(C(=O)N3CCc4ccccc43)c(=O)oc12,274,4.3% (inactive),-4.2% (inactive),106,18.4% (inactive),99,-0.466 (inactive),-5.5e-06 (inactive),0.00512 (inactive),8.43% (inactive),21% (inactive)
COc1cccc(NC(=O)CN2CCN(c3ccccc3F)CC2)c1,275,-7.3% (inactive),19.4% (inactive),90.1,11.9% (inactive),86.8,-0.526 (inactive),0.000174 (inactive),0.00586 (inactive),17.2% (inactive),10.2% (inactive)
CCOC(=O)C1CCN(C(=O)Nc2ccc(Cl)cc2Cl)CC1,262,0% (inactive),25.3% (inactive),89.6,-16.8% (inactive),80.6,-0.463 (inactive),-4.6e-05 (inactive),0.00434 (inactive),14% (inactive),1.16% (inactive)
Cc1ccc(C(C)C)c(OCc2nnc(SCC(=O)Nc3ncc(C)s3)n2C)c1,663,0.5% (inactive),-35.5% (inactive),108,-36.3% (inactive),108,-0.545 (inactive),-3.2e-05 (inactive),0.00564 (inactive),9.43% (inactive),12.4% (inactive)
CC(C)(C)C(=O)Oc1cc(N)n(S(=O)(=O)c2ccccc2)n1,228,-0.3% (inactive),-1.1% (inactive),109,-24.6% (inactive),129,-0.52 (inactive),-5.6e-05 (inactive),0.00539 (inactive),-12% (inactive),-7.53% (inactive)
Cc1ccc(S(=O)(=O)N2CCN(C(=O)CN3C(=O)NC4(CCOc5ccccc54)C3=O)CC2)cc1 (stereo not drawn),697,-3.3% (inactive),8.6% (inactive),106,-38.5% (inactive),112,-0.44 (inactive),-0.000543 (inactive),0.00414 (inactive),-12.9% (inactive),-7.58% (inactive)
Nc1c(Sc2ccccc2)c(=O)[nH]c(=O)n1Cc1ccccc1,254,7.4% (inactive),-8.5% (inactive),92.6,-3.2% (inactive),78.6,-0.249 (inactive),-4.4e-06 (inactive),0.00651 (inactive),-0.235% (inactive),-2.56% (inactive)
CCNC(=O)Cn1cnc2c1c(=O)n(C)c(=O)n2C,315,-12.5% (inactive),4.3% (inactive),113,7.8% (inactive),106,-0.617 (inactive),7.5e-06 (inactive),0.00466 (inactive),12.1% (inactive),14.3% (inactive)
CCn1c(SCC(=O)c2ccc3c(c2)OCCO3)nnc1-c1ccco1,571,-38.8% (inactive),-1% (inactive),115,-52.3% (inactive),117,-0.514 (inactive),-2.2e-05 (inactive),0.00561 (inactive),11.1% (inactive),0.911% (inactive)
CCCn1c(NCc2cc(C)ccc2O)nc2ccccc21,369,1.4% (inactive),4.3% (inactive),82.1,-16.5% (inactive),49.2,-0.522 (inactive),6.3e-06 (inactive),0.00499 (inactive),18.7% (inactive),19.5% (inactive)
CCS(=O)(=O)c1nc2ccccc2n1CC(=O)N1CCOCC1,581,-4.1% (inactive),-22.2% (inactive),95.9,-85.4% (inactive),98.1,-0.589 (inactive),-3e-05 (inactive),0.00736 (inactive),16.1% (inactive),10.7% (inactive)
